An excerpt weighted towards active compounds, which were near 1.5% of everything screened.
CaV13 FRET inh – Primary screen for inhibitors of IQ motif and Ca2+-dependent inactivation inhibitor domain binding in CACNA1D, Förster resonance energy transfer in living cells, …. actives 0.098% (n = 340,000). inhibition, % at 12.3 µM. HEK cells, CFP/YFP FRET ICDI-IQ, plate reader, 10 min; percent FRET-ratio fall versus neutral wells;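 active means mean replicate inhibition of at least 30% and at least 1% of replicates passing that level; inconclusive means only one of the two criteria is met; inactive means neither criterion is met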;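 further: 0% = median of the neutral control wells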
Hck Nef HTS – blocks Nef-activated human Hck kinase; P08631; Recombinant Hck-YEEI plus Nef, Z-Lyte FRET kinase assay; inhibition, % at 20 µM; actives 0.68% (n = 220,000);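 active means Hck-Nef kinase inhibition above about 50%, limit read from the data; inactive means inhibition below that limit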;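 further: 0% = DMSO with Hck plus Nef and 100% = Hck alone without Nef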
Runt-SMMHC FRET – blocks binding of human RUNX1 Runt domain to CBFb-SMMHC; Q01196+Q13951; Cerulean-Runt/Venus-CBFb-SMMHC FRET ratio 530/480, 1 h; inhibition, % at 20 µM; actives 0.74% (n = 220,000);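 active means mean inhibition across duplicate retests at 20 µM reaching about 50%, limit read from the data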;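 further: 0% = DMSO wells and 100% = wells with excess untagged CBFb-SMMHC; inhibitors lower the FRET ratio by blocking Runt binding to CBFb-SMMHC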
Target sequence (Q01196 whole entry, looked up, the tested form may be a part): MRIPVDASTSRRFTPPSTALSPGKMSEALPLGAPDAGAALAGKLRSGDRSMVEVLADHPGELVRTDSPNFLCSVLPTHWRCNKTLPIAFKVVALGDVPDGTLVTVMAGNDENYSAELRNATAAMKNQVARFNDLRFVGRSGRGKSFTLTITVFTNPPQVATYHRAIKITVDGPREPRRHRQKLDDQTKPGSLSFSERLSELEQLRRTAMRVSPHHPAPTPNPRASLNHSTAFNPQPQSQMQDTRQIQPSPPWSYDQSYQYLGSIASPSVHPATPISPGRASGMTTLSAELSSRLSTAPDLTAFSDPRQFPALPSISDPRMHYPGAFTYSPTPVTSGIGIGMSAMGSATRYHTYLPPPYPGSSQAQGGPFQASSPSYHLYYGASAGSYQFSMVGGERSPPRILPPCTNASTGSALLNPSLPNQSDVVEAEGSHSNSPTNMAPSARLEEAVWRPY
Target sequence (Q13951 whole entry, looked up, the tested form may be a part): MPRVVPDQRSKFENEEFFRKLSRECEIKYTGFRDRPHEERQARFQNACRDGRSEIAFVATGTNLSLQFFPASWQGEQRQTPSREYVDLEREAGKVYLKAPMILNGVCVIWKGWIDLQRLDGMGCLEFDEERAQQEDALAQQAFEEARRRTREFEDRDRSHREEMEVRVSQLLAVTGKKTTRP
Runt-CBFb FRET – blocks binding of human RUNX1 Runt domain to CBFb | Q01196+Q13951 | Cerulean-Runt/Venus-CBFb FRET ratio 530/480, 1 h | inhibition, % at 20 µM | actives 0.46% (n = 220,000) | AID 1496;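 active means inhibition over about 50% at 20 µM in the single-dose screen, limit read from the data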;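 further: 0% = DMSO wells and 100% = excess unlabeled CBFb competitor control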
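Schedule: protein complex preformed 1 h, compound exposure 1 h, room temperature, dark; test system: Cerulean-labeled Runt domain protein; amount: 100 nM per protein; buffer or medium: Tris 50 mM pH 7.5, KCl, K2SO4, 0.01% BSA; read-out: loss of energy transfer signal; detection: FRET fluorescence; controls: 5 µM unlabeled CBFb as full-inhibition high control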
RanGTP-Imp inh – disruptors of Ran-importin-beta complex formation – biochemical, FRET, CFP-Ran, YFP-importin-beta, homogeneous, primary screen; cell-free CFP-Ran/YFP-importin-beta FRET ratio; inhibition, % (no concentration beside the values); actives 1.1% (n = 300,000); AID 2216;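 active means more than half of the replicate wells show a fall in the fluorescence ratio signal beyond about 16%, limit read from the data, passing the limit was not always enough; inconclusive means exactly half of the replicate wells pass the set limit; inactive means fewer than half of replicates pass the limit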;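 further: 0% = DMSO wells and 100% = Ran loaded with GDP instead of GTP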
YIC FRET counter – counter-screen: alters YIC FRET probe signal; Purified YIC probe, intramolecular FRET ratio YFP/CFP; shares compounds with RanGTP-Imp inh; AID 435026; IC50, µM; actives 40% (n = 1,000);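 active means fitted half-maximal inhibitory concentration no more than tenfold above the top dose tested; inconclusive means flat fit with 30 to 70% activity, or poor fit; inactive means half-maximal concentration beyond tenfold above the top dose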
* hit, by the source's call; ? = inconclusive; · = no result given.

SMILES	CaV13 FRET inh	Hck Nef HTS	Runt-SMMHC FRET	Runt-CBFb FRET	RanGTP-Imp inh	YIC FRET counter
O=C(/C=C/c1cn(-c2ccccc2)nc1-c1ccccc1)Nc1ccc(C(=O)O)cc1	-6.5	-3.4	-1.6	-6.4	-2.6	·
O=C(Nc1nnc(Cc2ccccc2)s1)C1CCC1	-3.0	·	·	·	-4.3	·
CC(C)OCC(O)CN1CCN(CCN2C(=O)c3cccc4cccc(c34)C2=O)CC1 (centres undefined)	-2.1	·	·	·	4.5	·
CN(C)/C=C/C(=O)/C=C/c1ccc(Cl)cc1	-4.3	2.6	1.3	0.5	22.1*	>50
CCOC(=O)c1c(NC(=O)c2cccc(N3C(=O)CCC3=O)c2)sc2c1CCN(CC)C2	·	·	·	·	21.0*	>50
Cc1ccc(NC(=O)Cn2nc(C(F)(F)F)c3c2CCC3)cc1	-8.1	1.8	2.9	-0.4	22.3*	>50
COc1ccc(CN(C(=O)c2ccco2)c2ccc(Br)cc2)cc1OC	-5.2	-0.4	-43.7	-1.0	0.0	·
COc1ccc2c(CC#N)c[nH]c2c1	-3.4	1.0	-6.2	-1.2	30.7*	>50
COc1cc(NC(=O)c2cc(-c3cccs3)on2)cc(OC)c1OC	-4.4	-0.4	-2.8	-2.0	28.1*	>50
COc1ccc(Oc2nc3c(C)cccn3c(=O)c2/C=C(\C#N)C(N)=O)cc1	-3.7	29.6	82.3*	34.0	21.8*	6*
CN1C(=O)c2ccccc2CC12c1ccccc1C(=O)N2C (centres undefined)	-4.8	·	·	·	·	·
Cc1ccccc1NC(=O)Cc1c[nH]c2ccccc12	-3.3	·	·	·	-0.2	·
C=CCNC(=O)c1cc(Cl)ccc1[N+](=O)[O-]	-4.4	1.0	3.2	-1.7	6.0	·
Cc1ccc2cc(C#N)c(N3CCCN(C(=O)C4CCCO4)CC3)nc2c1 (centres undefined)	-7.1	12.3	2.5	4.3	17.6*	26.1*
O=C(c1ccc(CNS(=O)(=O)c2cccc(Cl)c2)cc1)N1CCCCC1	-2.5	·	·	·	?	·
CC(C)Cc1ccc(CN2CCC(n3nccc3NC(=O)C3CCCC3)CC2)cc1	·	·	·	·	21.6*	>50
O=C(O)C1CCCCC1C(=O)Nc1ccc(Cl)cc1Cl (centres undefined)	-8.2	3.3	3.8	1.4	5.9	·
Cn1c(C(=O)N2CCN(C(=O)c3ccco3)CC2)cc2c(=O)n3ccccc3nc21	-5.3	24.8	45.1	20.4	2.5	·
O=c1[nH]c(Nc2ccccn2)cc2ccccc12	-10.7	·	·	·	37.7*	>50
Cc1ccc(-c2cc(C(=O)NCC3CCCO3)c3ccccc3n2)cc1C (centres undefined)	-2.4	17.7	2.3	-5.6	-1.7	·
CSc1nc(-c2cccs2)c(C#N)c(=O)[nH]1	-9.1	7.8	-4.9	0.7	3.3	·
COc1cc(-c2nc(-c3ccc4c(c3)-c3ccccc3S4(=O)=O)c(-c3ccccc3)[nH]2)cc(OC)c1OC	·	-25.8	-108.1	-53.0	-6.6	·
COC(=O)C1=CN(C2CC2)C=C(C(=O)OC)C1c1ccc(C(F)(F)F)cc1	-5.5	25.6	122.9*	80.4*	26.1*	19.1*
Cc1cccn2c(=O)c(/C=C(\C#N)C(=O)NC3CCS(=O)(=O)C3)c(Oc3ccc(F)cc3)nc12 (centres undefined)	-4.6	·	·	·	37.2*	18.4*
COc1ccc(C(=O)NCCNc2nc3c(C)cccc3cc2C#N)cc1	-15.2	·	·	·	36.2*	18.2*
SMILES	CaV13 FRET inh	Hck Nef HTS	Runt-SMMHC FRET	Runt-CBFb FRET	RanGTP-Imp inh	YIC FRET counter
COc1ccc2cc(C#N)c(N3CCN(C(=O)c4ccccc4C)CC3)nc2c1	5.2	-30.0	6.0	12.1	30.7*	>50
COC(=O)C[C@@H]1C=C[C@@H](NC(=O)c2ccccc2F)[C@@H](CO)O1	-5.6	·	·	·	·	·
COCc1cc(CN2CCN(C)CC2)c(O)c2ncccc12	-3.9	4.1	-14.0	0.4	26.0*	>50
O=C1/C(=C/c2cccs2)Sc2ccccc21	-15.0	5.5	-2.8	-1.1	18.8*	?
O=C(CN1C2CCCC1CC(NC(=O)c1ccccc1)C2)Nc1ccccc1C(F)(F)F (centres undefined)	-2.2	·	·	·	0.6	·
CCOC(=O)C1CCN(c2nc3c(C)cccn3c(=O)c2/C=C(\C#N)S(=O)(=O)c2ccccc2)CC1	-28.9	-6.4	-38.6	-29.3	6.9	·
NC(=O)c1nn(-c2ccccc2)c(=O)cc1O	·	-0.4	6.6	-1.4	-0.7	·
O=C(Cn1c2ccccc2c(=O)c2ccccc21)Nc1ccccc1F	0.4	16.4	83.4	119.1*	35.8*	6.63*
COc1ccc(OC)c(C(C(=O)NC2CCCCC2)N(Cc2ccco2)C(=O)c2ccccn2)c1 (centres undefined)	-4.3	·	·	·	0.3	·
O=C(CN1C2CCCC1CC(NC(=O)c1ccco1)C2)Nc1ccccc1C(F)(F)F (centres undefined)	-3.8	6.1	2.5	-8.3	16.9*	>50
OCCNc1nc(-c2ccccc2)nc2ccccc12	-1.7	25.8	1.7	1.2	17.5*	>50
COCCn1c(-c2ccc(F)cc2)nc2cccnc21	-20.0	·	·	·	0.4	·
O=C(CCC1CCCN(C(=O)c2cc(F)ccc2F)C1)N1CCN(c2ccccn2)CC1 (centres undefined)	-9.4	·	·	·	·	·
COc1cc(C(=O)N2CCCN(c3nc4cc(C)ccc4cc3C#N)CC2)cc(OC)c1OC	-7.6	·	44.0	4.5	52.4*	15.4*
CCOC(=O)c1c(N)n(CCOC(=O)c2cccs2)c2nc3ccccc3nc12	·	28.3	109.0*	44.7	22.7*	37.4*
CCOC(=O)/C(=N\Nc1ccc(C(C)=O)cc1)c1csc(Nc2ccccc2)n1	-27.7	-1.5	-192.8	-120.9	17.9*	>50
Cc1c(Cc2ccccc2)c(=O)oc2c(O)c(O)ccc12	-4.8	-24.0	8.2	19.2	-0.7	·
CC(=O)N(c1ccccc1C)C1CCCC1	-5.3	4.3	0.7	-1.0	3.4	·
CCN1CCc2c(sc(N)c2C#N)C1	·	8.7	110.0*	42.8	34.1*	18.2*
COc1cc(C2C(C#N)=C(N)Oc3cc4c(cc32)OCO4)cc(OC)c1OC (centres undefined)	-6.8	15.2	5.2	7.8	4.6	·
Cn1cc(S(=O)(=O)N2CCOCC2)cc1C(=O)O	-10.3	·	·	·	·	·
CC(NC(=O)C1CCCN1S(=O)(=O)c1ccccc1)c1ccccc1 (centres undefined)	-5.1	·	·	·	-1.4	·
